Assay results reported in ChEMBL document CHEMBL1137530, “The discovery of substituted 4-(3-hydroxyanilino)-quinolines as potent RET kinase inhibitors” (Bioorg Med Chem Lett, 2007).
Activity calls are given as the source filed them. No cut-off for these calls is given here.

How the values were obtained:
[1] = target: T1, Proto-oncogene tyrosine-protein kinase receptor Ret (Homo sapiens, UniProt P07949); experiment: Inhibition of RET kinase in Sf9 cells; type: cell-based
[2] = target: T1, Proto-oncogene tyrosine-protein kinase receptor Ret; experiment: Inhibition of RET kinase expressed in Sf9 cells at 5000 nm
Procedure, shortened: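 RET kinase domain (intracellular aa 713–1072, short isoform), expressed in Sf9 insect cells and Ni-purified. 100 ng enzyme was screened at a single 5000 nM concentration, in triplicate. Reaction: MOPS pH 7.4, MgCl2, ATP (100 µM stock) plus [γ-33P]ATP 1 µCi, and poly(Glu-Tyr) substrate, 30 min at room temperature. Stopped with 0.5% H3PO4, filtered on phosphocellulose, read as scintillation cpm (mean of three).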

[3] = target: Tyrosine-protein kinase Lyn (Homo sapiens) (UniProt P07948); experiment: Inhibitory of lyn
Chain of Tyrosine-protein kinase Lyn (Homo sapiens) (P07948 2-512 limits assumed): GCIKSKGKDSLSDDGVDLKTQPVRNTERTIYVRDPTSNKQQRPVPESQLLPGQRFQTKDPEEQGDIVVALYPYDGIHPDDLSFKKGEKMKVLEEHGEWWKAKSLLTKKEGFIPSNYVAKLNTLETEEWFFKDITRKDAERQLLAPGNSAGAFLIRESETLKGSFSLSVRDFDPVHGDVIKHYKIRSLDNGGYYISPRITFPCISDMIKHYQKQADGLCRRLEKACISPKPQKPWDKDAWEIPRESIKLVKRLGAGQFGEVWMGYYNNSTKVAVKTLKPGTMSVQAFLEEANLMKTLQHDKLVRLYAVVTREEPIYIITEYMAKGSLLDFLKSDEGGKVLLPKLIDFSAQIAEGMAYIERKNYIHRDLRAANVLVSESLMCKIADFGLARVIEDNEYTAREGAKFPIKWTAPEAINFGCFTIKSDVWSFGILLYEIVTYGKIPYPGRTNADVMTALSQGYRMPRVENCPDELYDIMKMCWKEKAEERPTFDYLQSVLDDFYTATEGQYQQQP

[4] = target: Vascular endothelial growth factor receptor 2 (Homo sapiens) (UniProt P35968); experiment: Inhibitory of VEGFR2
Chain of Vascular endothelial growth factor receptor 2 (Homo sapiens) (P35968 whole entry): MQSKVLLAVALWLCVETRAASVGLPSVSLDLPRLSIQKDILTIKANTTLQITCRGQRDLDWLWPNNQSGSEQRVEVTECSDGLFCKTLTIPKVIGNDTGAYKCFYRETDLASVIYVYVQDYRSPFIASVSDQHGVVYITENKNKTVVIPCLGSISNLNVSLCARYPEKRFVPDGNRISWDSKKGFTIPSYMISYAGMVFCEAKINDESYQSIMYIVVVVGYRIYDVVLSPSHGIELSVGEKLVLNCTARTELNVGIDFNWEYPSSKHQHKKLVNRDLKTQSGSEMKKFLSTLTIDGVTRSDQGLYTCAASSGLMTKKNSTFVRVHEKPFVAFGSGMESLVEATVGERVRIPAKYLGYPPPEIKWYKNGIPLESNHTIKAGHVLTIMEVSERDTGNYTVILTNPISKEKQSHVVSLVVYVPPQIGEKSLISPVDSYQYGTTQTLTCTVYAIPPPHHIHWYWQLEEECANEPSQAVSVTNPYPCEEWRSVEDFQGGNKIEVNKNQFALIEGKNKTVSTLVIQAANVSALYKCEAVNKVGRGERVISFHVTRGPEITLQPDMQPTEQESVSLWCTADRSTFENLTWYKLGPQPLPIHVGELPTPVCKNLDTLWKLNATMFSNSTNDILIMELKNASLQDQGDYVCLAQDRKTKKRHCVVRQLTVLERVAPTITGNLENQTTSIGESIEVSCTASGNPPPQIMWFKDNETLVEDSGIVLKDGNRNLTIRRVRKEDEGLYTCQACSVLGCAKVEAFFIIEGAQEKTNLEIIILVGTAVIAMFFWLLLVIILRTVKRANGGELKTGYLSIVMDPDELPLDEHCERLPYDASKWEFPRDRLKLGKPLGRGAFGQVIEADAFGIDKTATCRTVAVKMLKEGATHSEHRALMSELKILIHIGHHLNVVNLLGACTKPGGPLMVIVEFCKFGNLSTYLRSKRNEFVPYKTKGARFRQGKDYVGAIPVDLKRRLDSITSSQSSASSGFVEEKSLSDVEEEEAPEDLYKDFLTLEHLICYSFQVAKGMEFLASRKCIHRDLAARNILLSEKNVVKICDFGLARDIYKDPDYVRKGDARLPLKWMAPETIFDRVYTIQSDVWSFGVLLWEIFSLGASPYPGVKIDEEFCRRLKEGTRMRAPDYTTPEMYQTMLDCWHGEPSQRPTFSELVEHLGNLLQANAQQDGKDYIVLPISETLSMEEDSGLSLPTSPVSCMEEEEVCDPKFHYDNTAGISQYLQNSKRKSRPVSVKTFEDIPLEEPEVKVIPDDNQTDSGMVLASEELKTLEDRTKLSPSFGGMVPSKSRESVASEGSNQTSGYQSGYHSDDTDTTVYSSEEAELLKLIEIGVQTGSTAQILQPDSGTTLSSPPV

[5] = target: Proto-oncogene tyrosine-protein kinase Src (Homo sapiens) (UniProt P12931); experiment: Inhibitory of c-SRC
Chain of Proto-oncogene tyrosine-protein kinase Src (Homo sapiens) (P12931 2-536 limits assumed): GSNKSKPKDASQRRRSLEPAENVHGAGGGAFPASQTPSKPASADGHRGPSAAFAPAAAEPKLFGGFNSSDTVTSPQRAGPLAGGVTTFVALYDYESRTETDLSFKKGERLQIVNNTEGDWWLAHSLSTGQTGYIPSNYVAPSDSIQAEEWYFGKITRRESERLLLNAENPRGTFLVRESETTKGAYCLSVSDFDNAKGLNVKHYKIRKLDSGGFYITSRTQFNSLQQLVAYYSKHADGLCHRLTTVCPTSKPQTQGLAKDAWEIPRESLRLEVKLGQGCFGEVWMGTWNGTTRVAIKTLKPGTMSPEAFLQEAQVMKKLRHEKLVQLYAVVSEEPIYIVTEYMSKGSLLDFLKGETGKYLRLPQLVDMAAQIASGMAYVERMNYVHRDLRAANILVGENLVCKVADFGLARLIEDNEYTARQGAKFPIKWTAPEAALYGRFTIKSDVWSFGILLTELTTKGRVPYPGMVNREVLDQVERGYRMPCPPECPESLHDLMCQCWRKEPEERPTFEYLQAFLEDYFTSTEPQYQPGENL

[6] = test system: SK-N-MC; experiment: Inhibition of chimeric human EGFR/RET kinase expressed in SK-N-MC cells after 1 hr by Western blotting; type: cell-based
[7] = target: Angiopoietin-1 receptor (Homo sapiens) (UniProt Q02763); experiment: Inhibitory of TIE2
Chain of Angiopoietin-1 receptor (Homo sapiens) (Q02763 whole entry): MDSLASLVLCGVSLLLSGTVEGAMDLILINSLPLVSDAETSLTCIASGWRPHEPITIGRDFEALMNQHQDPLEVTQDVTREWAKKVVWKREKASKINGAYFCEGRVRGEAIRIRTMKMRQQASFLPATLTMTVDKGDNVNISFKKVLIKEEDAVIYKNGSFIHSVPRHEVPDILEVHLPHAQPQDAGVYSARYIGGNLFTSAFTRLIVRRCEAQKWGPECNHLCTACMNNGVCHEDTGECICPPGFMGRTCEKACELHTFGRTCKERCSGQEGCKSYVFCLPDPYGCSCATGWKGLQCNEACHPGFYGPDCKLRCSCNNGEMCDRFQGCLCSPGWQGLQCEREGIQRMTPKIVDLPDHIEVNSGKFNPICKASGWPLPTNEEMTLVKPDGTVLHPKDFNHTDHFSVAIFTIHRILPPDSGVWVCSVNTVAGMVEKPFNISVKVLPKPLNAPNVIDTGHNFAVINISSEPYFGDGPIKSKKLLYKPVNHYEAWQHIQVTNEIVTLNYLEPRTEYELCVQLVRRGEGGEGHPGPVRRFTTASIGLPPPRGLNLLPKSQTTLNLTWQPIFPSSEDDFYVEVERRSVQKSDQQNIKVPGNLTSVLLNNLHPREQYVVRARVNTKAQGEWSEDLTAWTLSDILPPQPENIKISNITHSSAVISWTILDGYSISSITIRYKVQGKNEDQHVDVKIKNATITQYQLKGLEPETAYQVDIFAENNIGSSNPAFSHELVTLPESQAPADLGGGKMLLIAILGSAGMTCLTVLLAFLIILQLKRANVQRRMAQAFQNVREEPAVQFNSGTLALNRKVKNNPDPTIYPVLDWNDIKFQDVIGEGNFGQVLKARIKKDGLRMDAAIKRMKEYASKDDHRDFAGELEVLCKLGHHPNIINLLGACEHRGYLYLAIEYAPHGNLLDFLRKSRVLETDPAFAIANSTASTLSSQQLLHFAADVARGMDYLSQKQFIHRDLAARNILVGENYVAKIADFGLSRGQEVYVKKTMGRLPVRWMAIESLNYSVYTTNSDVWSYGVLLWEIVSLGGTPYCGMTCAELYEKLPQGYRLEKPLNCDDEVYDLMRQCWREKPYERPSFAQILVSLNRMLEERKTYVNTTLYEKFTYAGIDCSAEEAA

T1 sequence (P07949 whole entry): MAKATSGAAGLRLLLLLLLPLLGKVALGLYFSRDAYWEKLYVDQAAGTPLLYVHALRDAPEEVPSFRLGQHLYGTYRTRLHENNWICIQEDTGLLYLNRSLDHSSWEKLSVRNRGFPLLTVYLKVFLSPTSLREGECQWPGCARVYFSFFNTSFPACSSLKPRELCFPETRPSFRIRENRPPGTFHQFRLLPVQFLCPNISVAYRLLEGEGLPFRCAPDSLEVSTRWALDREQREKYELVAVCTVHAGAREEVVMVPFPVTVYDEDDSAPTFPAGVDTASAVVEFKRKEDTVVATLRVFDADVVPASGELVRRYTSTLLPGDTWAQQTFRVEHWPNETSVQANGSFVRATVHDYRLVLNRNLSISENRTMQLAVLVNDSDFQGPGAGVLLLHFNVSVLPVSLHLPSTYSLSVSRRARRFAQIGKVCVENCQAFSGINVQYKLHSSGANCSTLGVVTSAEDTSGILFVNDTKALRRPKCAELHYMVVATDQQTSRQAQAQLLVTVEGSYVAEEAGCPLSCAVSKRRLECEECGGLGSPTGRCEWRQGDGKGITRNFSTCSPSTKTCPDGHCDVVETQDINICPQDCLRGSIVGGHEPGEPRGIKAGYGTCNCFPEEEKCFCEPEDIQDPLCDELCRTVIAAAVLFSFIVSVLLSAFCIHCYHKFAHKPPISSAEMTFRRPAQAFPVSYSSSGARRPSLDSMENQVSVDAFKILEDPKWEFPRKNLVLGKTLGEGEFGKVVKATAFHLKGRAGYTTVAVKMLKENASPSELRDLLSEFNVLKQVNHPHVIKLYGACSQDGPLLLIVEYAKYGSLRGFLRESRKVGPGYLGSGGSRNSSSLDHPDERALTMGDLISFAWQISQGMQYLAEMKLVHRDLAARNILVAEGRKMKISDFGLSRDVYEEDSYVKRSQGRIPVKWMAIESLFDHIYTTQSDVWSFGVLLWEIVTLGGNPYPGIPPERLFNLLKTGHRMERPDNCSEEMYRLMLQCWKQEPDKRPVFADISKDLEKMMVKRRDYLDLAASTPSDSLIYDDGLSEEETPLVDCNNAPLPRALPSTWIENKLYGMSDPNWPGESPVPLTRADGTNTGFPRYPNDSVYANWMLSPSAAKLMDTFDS

Structure (SMILES) | IC50 [1] | Activity [2] | other results
NS(=O)(=O)c1ccc(-c2cnc3c(c2)/C(=C/c2cc(Br)c(O)c(Br)c2)C(=O)N3)cc1 |  | 355 cpm | 
CS(=O)(=O)Cc1ccc(N/C=C2\C(=O)Nc3ccc4ncsc4c32)cc1 |  | 1310 cpm | 
CN(C)S(=O)(=O)c1ccc(N/C=C2\C(=O)Nc3ccc4ncccc4c32)cc1 |  | 1210 cpm | 
COc1cc2ncnc(Nc3ccc(Cl)c(O)c3)c2cc1OC |  | 298 cpm | 
Cc1ccc(O)cc1Nc1ccnc2ccc(S(=O)(=O)NCC3CC3)cc12 | 90 nM |  | 
Cc1ccc(O)cc1Nc1ccnc2ccc(S(C)(=O)=O)cc12 |  |  | Activity [3]: Active; Activity [4]: Active; Activity [5]: Active; Activity [7]: Active
O=C1Nc2ccc3ncsc3c2/C1=C/c1c[nH]cn1 |  | 950 cpm | 
O=C1Nc2ccc3ncsc3c2/C1=C/Nc1ccc2c(c1)CS(=O)(=O)C2 |  | 428 cpm | 

Now from value to compound, other results behind:

IC50 [1] | Activity [2] | Structure (SMILES) | other results
95 nM |  | Cc1ccc(O)cc1Nc1ccnc2ccc(C(=O)NC(C)C)cc12 | 
25 nM |  | OCc1nc(-c2ccc3c(Nc4cc(O)c(F)cc4Cl)ccnc3c2)cs1 | 
34 nM |  | Cc1ccc(O)cc1Nc1ccnc2cc(-c3csc(CN4CCOCC4)n3)c(S(C)(=O)=O)cc12 | Activity [3]: Active; Activity [4]: Active; Activity [5]: Active; ED50 [6]: 45 nM; Activity [7]: Active
6 nM |  | Oc1cccc(Nc2ccnc3cc(-c4ccccn4)ccc23)c1 | 
100 nM |  | Oc1cccc(Nc2c(Cl)cnc3cc(-c4cncs4)ccc23)c1 | 
75 nM |  | Cc1ccc(O)cc1Nc1ccnc2cc(-c3ccccn3)ccc12 | 
> 1000 nM |  | Oc1cc(Nc2ccnc3cc(-c4ccc(CN5CCOCC5)o4)c(Cl)cc23)c(Cl)cc1F | 
75 nM |  | Oc1cc(Nc2ccnc3cc(-c4cccc(CNCCN5CCOCC5)c4)ccc23)c(F)cc1Cl | 
85 nM |  | Oc1cc(Nc2ccnc3cc(-c4cc5ccccc5o4)ccc23)ccc1Br | 
 | 460 cpm | CS(=O)(=O)c1ccc2nccc(Nc3cc(O)c(F)cc3Cl)c2c1 | 
> 1000 nM |  | Cc1ccc(O)cc1Nc1cc(C(F)(F)F)nc2cc(-c3ccncc3)ccc12 | 
